This note sets out measurements from ChEMBL document CHEMBL4002579, “Isolation and Structure Elucidation by LC-DAD-MS and LC-DAD-SPE-NMR of Cyclopeptide Alkaloids from the Roots of Ziziphus oxyphylla and Evaluation of Their Antiplasmodial Activity” (J Nat Prod, 2016).

Structures are written as SMILES.

Assay [1] deals with Plasmodium falciparum. Nature of the assay: Antiplasmodial activity against chloroquine-resistant Plasmodium falciparum K1 infected in human O+erythrocytes after 72 hrs by lactate dehydrogenase assay. The class given is functional, cell-based. The conditions noted are these: K1, 72 h.
A further assay concerns MRC5. Put plainly: Cytotoxicity against human MRC5 cells assessed as decrease in cell proliferation/viability after 7 days by MTT assay. The class given is cell-based. The conditions noted are these: MRC5, 168 h. Put shortly:
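Human fetal lung fibroblast MRC-5 cells; tested up to a highest concentration of 64.0 μM. Result is the mean and standard deviation of three experiments.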
For orientation: Tetrazolium dyes change colour on reduction, which living cells bring about.

In assay [2] the test system is Plasmodium falciparum. Nature of the assay: Antiplasmodial activity against multidrug-resistant Plasmodium falciparum K1 assessed as reduction in parasite growth by [3H]-hypoxanthine incorporation assay. The class given is functional.

A word on the IC50: it is the midpoint of a concentration-inhibition curve. In the case of `CCC(C)[C@@H]1NC(=O)[C@@H]2[C@H](CCN2C(=O)[C@H](Cc2c[nH]c3ccccc23)N(C)C)Oc2ccc(OC)c(c2)/C=C\NC1=O` (stereo partly specified), the IC50 with Plasmodium falciparum [1] is 3.2 µM; in the assay on MRC5, 30.6 µM.
The corresponding values for `O=C1N/C=C\c2ccc(cc2)O[C@@H](c2ccccc2)[C@H](NC(=O)[C@@H]2CCCN2C(=O)/C=C/c2ccccc2)C(=O)N[C@H]1C(O)c1ccccc1` (stereo partly specified) are 7.4 µM and 31.2 µM.
For the compound `CCC(C)[C@@H]1NC(=O)[C@@H]2[C@H](CCN2C(=O)[C@H](Cc2c[nH]c3ccccc23)N(C)C)Oc2ccc(cc2)/C=C\NC1=O` (stereo partly specified), the results for the IC50 with Plasmodium falciparum [1], with MRC5 and in the assay with Plasmodium falciparum [2] were 13.6 µM, greater than 64 µM and 7.3 µM, respectively.
Consider `CCC(C)[C@@H]1NC(=O)[C@@H]2[C@H](CCN2C(=O)[C@H](Cc2c[nH]c3ccccc23)N(C)C)Oc2ccc(O)c(c2)/C=C\NC1=O` (stereo partly specified), for which the IC50 with Plasmodium falciparum [1] is 7.1 µM; with MRC5, greater than 64 µM.
Consider `CCC(C)[C@@H]1NC(=O)[C@@H]2[C@H](CCN2C(=O)[C@H](C(C)CC)N(C)C)Oc2ccc(cc2)/C=C\NC1=O` (stereo partly specified), for which the figures for the IC50 in the assay with Plasmodium falciparum [1] and with MRC5 were greater than 32 µM and greater than 64 µM, respectively.
